In ChEMBL document CHEMBL3271997, “Reactions of 2-acyloxyisobutyryl halides with nucleosides. 6. Synthesis and biological evaluation of some 3'-acyl derivatives of 2,2'-anhydro-1-(beta-D-arabinofuranosyl)cytosine hydrochloride” (J Med Chem, 1976):
The source made the active and inactive calls. No cut-off for these calls is given here.

Assays:
Vaccinia virus = assay: Antiviral activity against Vaccinia virus IHD infected in African green monkey BGM cells after 6 days by plaque reduction assay; format: functional; conditions: Orthopoxvirus vaccinia, 144 h, read-out: ED50 (the source's name)
L1210 [1] = assay: Antitumor activity against mouse L1210 cells allografted in BDF1 mouse assessed as survival at 200 mg/kg, ip administered as single dose 24 hrs post-implantation after 30 days; format: functional, organism-based; set-up: dose 200 mg/kg
Method in brief: (§1)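 BDF1 mice were inoculated ip with 1-2 × 10⁵ L1210 cells. After 24 h, one ip dose was given as a solution or suspension in aqueous 0.9% NaCl, 0.4% polysorbate 80, 0.5% low-viscosity Na carboxymethylcellulose and 0.9% benzyl alcohol. Mice were followed for 30 days, with 8-10 per group. The read-out is % increase in life span versus infected controls, plus the count of 30-day survivors.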

Herpesviridae sp. = assay: Antiviral activity against Herpes simplex virus HF infected in African green monkey BGM cells after 6 days by plaque reduction assay; format: functional; conditions: 144 h, read-out: ED50 (the source's name)
Method in brief: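 Quantitative plaque reduction assay. Confluent BGM monolayers were infected with 100-200 pfu of HSV (HF strain) and overlaid with 1.25% agar in MEM with 2.0% bovine serum containing graded compound concentrations. A second overlay with neutral red (1:20000) was added on day 4, and plaques were counted on day 6. ED50, the μM concentration giving 50% plaque reduction, was taken from a probability plot of % inhibition against concentration.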

HeLa = assay: Cytotoxicity against human HeLa cells after 48 hrs by Coulter counting analysis; format: functional; conditions: read-out: ED50 (the source's name)
Method in brief: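 HeLa cells (10⁵) were grown for 2 days at 37° in MEM with 10% bovine serum. The medium was then replaced with fresh medium containing serial compound dilutions. After 48 h, cells were dispersed with 0.02% trypsin and 0.04% versene and counted on a Coulter counter. The result is expressed as ED50 in μg/ml.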

L1210 [2] = assay: Antitumor activity against mouse L1210 cells allografted in BDF1 mouse assessed as increase in life span at 200 mg/kg, ip administered as single dose 24 hrs post-implantation measured up to 30 days relative to control; format: functional; conditions: route intraperitoneal
Method in brief: (§2)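 BDF1 mice inoculated ip with 1-2 × 10⁵ L1210 cells; 24 h later a single ip dose given as solution or suspension in aqueous 0.9% NaCl, 0.4% polysorbate 80, 0.5% low-viscosity sodium carboxymethylcellulose, 0.9% benzyl alcohol. Mice held on normal diet for 30 days. Groups of eight to ten animals; percent increase in life span versus untreated infected controls, with 30-day survivors counted.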

Mus musculus [3] = assay: Toxicity in BDF1 mouse allografted with mouse L1210 cells assessed as reduction in average life span at 200 mg/kg, ip administered as single dose 24 hrs post-implantation measured up to 30 days relative to control; format: organism-based; set-up: dose 200 mg/kg, route intraperitoneal; conditions: in vivo; method in brief: as §1
Mus musculus [4] = assay: Toxicity in BDF1 mouse allografted with mouse L1210 cells assessed as reduction in survival at 200 mg/kg, ip administered as single dose 24 hrs post-implantation measured up to 30 days relative to control; format: organism-based; set-up: dose 200 mg/kg, route intraperitoneal; conditions: in vivo; method in brief: as §2
L1210 [5] = assay: Antitumor activity against mouse L1210 cells allografted in BDF1 mouse assessed as increase in life span at 1000 mg/kg, ip administered as single dose 24 hrs post-implantation measured up to 30 days relative to control; format: functional; conditions: route intraperitoneal; method in brief: as §2
L1210 [6] = assay: Antitumor activity against mouse L1210 cells allografted in BDF1 mouse assessed as survival at 1000 mg/kg, ip administered as single dose 24 hrs post-implantation after 30 days; format: functional, organism-based; set-up: dose 1000 mg/kg; method in brief: as §1
Mus musculus [7] = assay: Toxicity in BDF1 mouse allografted with mouse L1210 cells assessed as reduction in survival at 1000 mg/kg, ip administered as single dose 24 hrs post-implantation measured up to 30 days relative to control; format: organism-based; set-up: dose 1000 mg/kg, route intraperitoneal; conditions: in vivo; method in brief: as §2
Mus musculus [8] = assay: Toxicity in BDF1 mouse allografted with mouse L1210 cells assessed as reduction in average life span at 1000 mg/kg, ip administered as single dose 24 hrs post-implantation measured up to 30 days relative to control; format: organism-based; set-up: dose 1000 mg/kg, route intraperitoneal; conditions: in vivo; method in brief: as §1
Mus musculus [9] = assay: Toxicity in BDF1 mouse allografted with mouse L1210 cells assessed as reduction in survival at 500 mg/kg, ip administered as single dose 24 hrs post-implantation measured up to 30 days relative to control; format: organism-based; set-up: dose 500 mg/kg, route intraperitoneal; conditions: in vivo; method in brief: as §2
Mus musculus [10] = assay: Toxicity in BDF1 mouse allografted with mouse L1210 cells assessed as reduction in average life span at 500 mg/kg, ip administered as single dose 24 hrs post-implantation measured up to 30 days relative to control; format: organism-based; set-up: dose 500 mg/kg, route intraperitoneal; conditions: in vivo; method in brief: as §1
[11] = Half life in human; format: ADME, organism-based; conditions: in vivo

Compound | EC50 (Vaccinia virus) | Activity (L1210 [1]) | EC50 (Herpesviridae sp.) | EC50 (HeLa) | ILS at 200 mg/kg (L1210 [2]) | ILS (Mus musculus [3]) | Activity (Mus musculus [4]) | ILS at 1000 mg/kg (L1210 [5]) | Activity (L1210 [6]) | Activity (Mus musculus [7]) | ILS (Mus musculus [8]) | Activity (Mus musculus [9]) | ILS (Mus musculus [10]) | half-life [11]
CCCCCCCCCCC(=O)O[C@H]1[C@@H]2Oc3nc(=N)ccn3[C@@H]2O[C@@H]1CO.Cl | 190 nM | inactive | 460 nM | 0.06 µg/mL | 87% |  |  |  |  |  |  |  |  | 
CCCCCCC/C=C/C(=O)O[C@H]1[C@@H]2Oc3nc(=N)ccn3[C@@H]2O[C@@H]1CO.Cl | 150 nM |  | 210 nM | 0.06 µg/mL |  | -83% | Toxic |  |  |  |  |  |  | 
CCCCCC(=O)O[C@H]1[C@@H]2Oc3nc(=N)ccn3[C@@H]2O[C@@H]1CO.Cl | 230 nM | inactive | 1550 nM | 0.1 µg/mL | 40% |  |  |  |  |  |  |  |  | 
C=CCCCCCCCCC(=O)O[C@H]1[C@@H]2Oc3nc(=N)ccn3[C@@H]2O[C@@H]1CO.Cl | 510 nM | inactive | 1200 nM | 0.05 µg/mL | 38% |  |  |  |  |  |  |  |  | 
CC(=O)O[C@H]1[C@@H]2Oc3nc(=N)ccn3[C@@H]2O[C@@H]1CO.Cl | 730 nM | inactive | 2250 nM | 0.18 µg/mL | 37% |  |  | 87% | inactive |  |  |  |  | 
CCCCCCCCCCCCCCCC(=O)O[C@H]1[C@@H]2Oc3nc(=N)ccn3[C@@H]2O[C@@H]1CO.Cl | 1200 nM |  | 5500 nM | 0.2 µg/mL | > 191% |  |  |  |  | Toxic | -20% |  |  | 
CCCC(=O)O[C@H]1[C@@H]2Oc3nc(=N)ccn3[C@@H]2O[C@@H]1CO.Cl | 590 nM | inactive | 2050 nM | 0.12 µg/mL | 30% |  |  |  |  |  |  |  |  | 
CCCCCCCC/C=C\CCCCCCCC(=O)O[C@H]1[C@@H]2Oc3nc(=N)ccn3[C@@H]2O[C@@H]1CO.Cl | 670 nM | inactive | 1200 nM | 0.08 µg/mL | 72% |  |  |  |  |  |  |  |  | 
CCCCCCCC(=O)O[C@H]1[C@@H]2Oc3nc(=N)ccn3[C@@H]2O[C@@H]1CO.Cl | 190 nM |  | 720 nM | 0.1 µg/mL | 34% |  |  |  |  | Toxic | -100% | Toxic | -93% | 
CC(C)C(=O)O[C@H]1[C@@H]2Oc3nc(=N)ccn3[C@@H]2O[C@@H]1CO.Cl | 1550 nM | inactive | 8800 nM | 0.2 µg/mL | 22% |  |  |  |  |  |  |  |  | 
CCCCCCCCCCCC(=O)O[C@H]1[C@@H]2Oc3nc(=N)ccn3[C@@H]2O[C@@H]1CO.Cl | 640 nM | inactive | 640 nM | 0.1 µg/mL | 40% |  |  |  |  |  |  |  |  | 
Nc1ccn([C@@H]2O[C@H](CO)[C@@H](O)[C@@H]2O)c(=O)n1 [CYTARABINE] |  |  |  |  |  |  |  |  |  |  |  |  |  | 12 min
